Data as given in ChEMBL document CHEMBL2380245, “Synthesis and evaluation of 2,3-dinorprostaglandins: Dinor-PGD1 and 13-epi-dinor-PGD1 are peroxisome proliferator-activated receptor α/γ dual agonists” (Bioorg Med Chem Lett, 2013).
The source made the active and inactive calls.

Experiments:
Assay type in all cases: cell-based
[1] = target: T1, Peroxisome proliferator-activated receptor delta (Homo sapiens) (UniProt Q03181); assay: Agonist activity at PPARdelta (unknown origin) transfected in HEK293 cells at 10 uM by luciferase reporter gene assay
T1 sequence (whole entry): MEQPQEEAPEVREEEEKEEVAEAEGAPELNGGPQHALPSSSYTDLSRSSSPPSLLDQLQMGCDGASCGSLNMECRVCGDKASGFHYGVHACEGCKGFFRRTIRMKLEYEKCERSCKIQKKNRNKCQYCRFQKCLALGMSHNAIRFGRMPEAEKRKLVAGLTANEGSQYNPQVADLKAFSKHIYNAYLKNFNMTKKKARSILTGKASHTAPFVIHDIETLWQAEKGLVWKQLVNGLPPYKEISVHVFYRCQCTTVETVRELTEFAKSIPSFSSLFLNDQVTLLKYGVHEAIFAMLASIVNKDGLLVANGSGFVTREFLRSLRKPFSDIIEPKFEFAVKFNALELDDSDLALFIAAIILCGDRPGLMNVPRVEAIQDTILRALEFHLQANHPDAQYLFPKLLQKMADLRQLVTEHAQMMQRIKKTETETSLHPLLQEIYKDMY

[2] = target: T2, Peroxisome proliferator-activated receptor alpha (Homo sapiens) (UniProt Q07869); assay: Agonist activity at PPARalpha (unknown origin) transfected in HEK293 cells at 10 uM by luciferase reporter gene assay
T2 sequence (whole entry): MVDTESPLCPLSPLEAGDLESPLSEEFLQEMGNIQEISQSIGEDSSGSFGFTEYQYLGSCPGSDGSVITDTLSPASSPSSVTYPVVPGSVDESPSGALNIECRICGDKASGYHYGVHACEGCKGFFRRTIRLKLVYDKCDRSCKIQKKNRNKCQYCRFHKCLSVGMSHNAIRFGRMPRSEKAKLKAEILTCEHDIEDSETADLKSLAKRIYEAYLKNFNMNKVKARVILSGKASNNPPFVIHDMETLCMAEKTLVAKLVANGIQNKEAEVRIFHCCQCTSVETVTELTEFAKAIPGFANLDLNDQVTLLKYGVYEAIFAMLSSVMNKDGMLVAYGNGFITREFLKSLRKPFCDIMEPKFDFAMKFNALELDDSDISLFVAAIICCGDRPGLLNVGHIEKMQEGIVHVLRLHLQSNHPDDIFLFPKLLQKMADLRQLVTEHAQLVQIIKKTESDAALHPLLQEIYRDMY
Method in brief: (§1)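 Luciferase PPAR reporter assay in transfected HEK293 cells, run following a previously reported protocol. Each receptor was tested alongside a subtype-selective reference agonist as control: PPARα at 10 µM, PPARδ at 100 nM and PPARγ at 10 µM.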

[3] = target: T2, Peroxisome proliferator-activated receptor alpha (Homo sapiens); assay: Agonist activity at PPARalpha (unknown origin) transfected in HEK293 cells at 1 to 30 uM by luciferase reporter gene assay
[4] = target: T3, Peroxisome proliferator-activated receptor gamma (Homo sapiens) (UniProt P37231); assay: Agonist activity at PPARgamma (unknown origin) transfected in HEK293 cells at 10 uM by luciferase reporter gene assay; method in brief: as §1
T3 sequence (whole entry): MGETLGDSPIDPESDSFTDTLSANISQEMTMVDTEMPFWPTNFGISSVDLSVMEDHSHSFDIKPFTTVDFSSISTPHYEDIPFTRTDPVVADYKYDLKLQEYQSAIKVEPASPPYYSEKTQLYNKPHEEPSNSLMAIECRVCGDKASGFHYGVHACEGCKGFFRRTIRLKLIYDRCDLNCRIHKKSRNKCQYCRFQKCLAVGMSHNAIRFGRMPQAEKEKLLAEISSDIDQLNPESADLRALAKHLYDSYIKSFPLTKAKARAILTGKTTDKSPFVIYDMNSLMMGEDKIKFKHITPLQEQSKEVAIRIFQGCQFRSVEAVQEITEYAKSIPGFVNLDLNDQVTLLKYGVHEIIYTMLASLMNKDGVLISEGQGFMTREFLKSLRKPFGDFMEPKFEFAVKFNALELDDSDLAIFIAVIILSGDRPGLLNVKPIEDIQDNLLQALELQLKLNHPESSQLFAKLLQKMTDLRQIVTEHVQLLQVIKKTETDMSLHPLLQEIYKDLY

[5] = target: T3, Peroxisome proliferator-activated receptor gamma (Homo sapiens); assay: Agonist activity at PPARgamma (unknown origin) transfected in HEK293 cells at 1 to 30 uM by luciferase reporter gene assay

Measured: Activity

CCCCC[C@H](O)/C=C/[C@H]1C(=O)C[C@H](O)[C@@H]1C/C=C\CCCC(=O)O
active: all assays above

CCCCC[C@H](O)/C=C/[C@H]1C(=O)C[C@H](O)[C@@H]1CCCCC(=O)O
active: [2] | [3] | [5]

CCCCC/C=C/C=C1/C(=O)C=C[C@@H]1CCCCC(=O)O
active: [1] | [2] | [4]

CC(C)(Oc1ccc(C(=O)c2ccc(Cl)cc2)cc1)C(=O)O
active: [1] | [2] | [4]

CC1(COc2ccc(CC3SC(=O)NC3=O)cc2)CCCCC1 (stereo not given)
active: [1] | [2] | [4]

CCCCC[C@@H](O)/C=C/[C@H]1C(=O)C[C@H](O)[C@@H]1CCCCC(=O)O
active: [2] | [3] | [5]
